PDI turbidity = inhibitors of human protein disulfide isomerase; PDI insulin aggregation turbidity, A650, 90 min; inhibition, % at 10 µM; 350,000 compounds, 0.052% hits; AID 588391;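 active = mean inhibition across replicates of 30% or more, whatever share of single replicates reach that level; inconclusive = mean inhibition below 30% while every single replicate reaches 30%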
VIM-2 inhibitor = inhibitors of Pseudomonas aeruginosa VIM-2 metallo-beta-lactamase; purified VIM-2, nitrocefin hydrolysis, epi-absorbance fluorescence; 290,000 compounds, 0.89% hits; inhibition, % at 5.6 µM; AID 1527;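 active = inhibition above the mean of all tested compounds plus 3 SD, cutoff set per screening run, cut at about 7.5% in these data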;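 also: red hydrolysis product quenches plate fluorescence so inhibitors raise well fluorescence; 0% = enzyme with DMSO and 100% = DMSO without enzyme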
ERp5 inh = inhibitors of human ERp5. 350,000 compounds, 0.05% hits. Q15084. ERp5 insulin aggregation, absorbance 650 nm, 90 min. inhibition, % at 9.99 µM. AID 651711;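 active = mean replicate inhibition above about 25%, with every replicate also reaching it, limit read from the data, passing the limit was not always enough; inconclusive = only one of those two criteria met; inactive = neither criterion met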
Target sequence (Q15084 whole entry, looked up): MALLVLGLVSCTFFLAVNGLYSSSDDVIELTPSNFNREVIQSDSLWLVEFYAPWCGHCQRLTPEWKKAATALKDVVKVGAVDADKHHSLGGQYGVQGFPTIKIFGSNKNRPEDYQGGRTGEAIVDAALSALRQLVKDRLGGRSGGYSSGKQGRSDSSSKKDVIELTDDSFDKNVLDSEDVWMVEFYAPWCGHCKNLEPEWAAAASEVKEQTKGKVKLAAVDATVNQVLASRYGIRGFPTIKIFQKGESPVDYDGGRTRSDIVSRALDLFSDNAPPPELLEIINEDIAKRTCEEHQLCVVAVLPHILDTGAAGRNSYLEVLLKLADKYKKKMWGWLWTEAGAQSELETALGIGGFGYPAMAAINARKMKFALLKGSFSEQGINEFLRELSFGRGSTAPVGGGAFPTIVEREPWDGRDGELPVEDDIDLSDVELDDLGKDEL
IMP-1 inh = blocks Pseudomonas aeruginosa IMP-1 metallo-beta-lactamase; purified IMP-1, nitrocefin hydrolysis, epi-absorbance fluorescence; inhibition, % at 5.6 µM; 290,000 compounds, 0.45% hits; AID 1556;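 active = inhibition above the mean plus 3 SD of all compounds in the same screening run, cut at about 4.5% in these data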;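 also: 0% = IMP-1 with DMSO and 100% = DMSO wells lacking enzyme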
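System: Purified IMP-1 | Read-out basis: Percent enzyme inhibition | Controls: IMP-1 with DMSO as 0%, enzyme-free DMSO as 100% | Replicates: One well per compound | Doses: 5.6 µM nominal single concentration | Detection: Epi-absorbance fluorescence, 480 nm excitation, 530 nm emission | Incubation: 25 °C, 15 min preincubation, 25 min reaction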
PglD inh = inhibitors of Campylobacter jejuni PglD acetyltransferase; purified PglD enzyme, DTNB colorimetric CoA detection; inhibition, % at 12.5 µM; 360,000 compounds, 0.098% hits; in the data active = inhibition above about 16%, passing the limit was not always enough; inconclusive = no clear call, values can overlap the other calls
PvdQ acylase = blocks Pseudomonas aeruginosa PvdQ acylase activity. purified PvdQ acylase, fluorescence plate reader. inhibition, % at 10 µM. 340,000 compounds, 0.063% hits. AID 488965; in the data active = inhibition above about 30%, passing the limit was not always enough; inconclusive = no clear call, values can overlap the other calls;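 also: 0% = vehicle neutral wells and 100% = reference inhibitor wells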
* hit, by the source's call; u = inconclusive; x = no result shown. Sampled rows, rich in hits. Any-hit rate of the full collection: about 1%.

SMILES	PDI turbidity	VIM-2 inhibitor	ERp5 inh	IMP-1 inh	PglD inh	PvdQ acylase
Cc1noc(C)c1S(=O)(=O)Nc1ccc2c(c1)CC(=O)N([C@@H](C)CO)C[C@@H](C)[C@@H](CN(C)S(=O)(=O)c1cccs1)O2	x	x	6.1	x	-3.8	x
O=C1NC(Cc2ccc(O)cc2)c2nc3ccccc3c(=O)n2-c2ncccc21 (stereo unspecified)	43.3*	x	0.7	x	-0.1	x
Cc1c(CC(=O)N[C@@H](C)C(=O)O)c(=O)oc2cc3occ(-c4ccccc4)c3cc12	7.7	-0.7	1.0	-1.0	x	-16.0
NC(=O)c1ccccc1N/C=C/C(=O)c1ccc(Cl)cc1Cl	0.8	8.0*	x	-3.5	-2.5	5.5
NC(=O)C1CCN(S(=O)(=O)c2cccc(C(=O)O)c2)CC1	-2.5	-0.3	-5.1	32.5*	0.1	-8.9
COCC(=O)N(C)C[C@@H]1Oc2cc(-c3ccc(C#N)cc3)ccc2S(=O)(=O)N([C@@H](C)CO)C[C@H]1C	x	x	1.4	x	-3.1	x
Cn1c(N)c(C(=O)COC(=O)c2ccnc3ccccc23)c(=O)n(C)c1=O	5.3	9.7*	-2.3	-5.2	-3.6	2.4
N#CC(c1ccc(Cl)cc1)c1cccc(Cl)n1 (stereo unspecified)	-7.4	2.4	-6.8	0.1	x	117.4*
Cc1ccc(Cn2c(N3CCNCC3)nc3c2c(=O)[nH]c(=O)n3C)cc1	8.4	-1.1	2.8	27.1*	1.5	7.2
CCN(Cc1ccccc1)C(=O)c1cc2c(=O)oc3ccc(C)cc3c2s1	x	0.8	-2.4	-3.9	-1.9	6.7
CCN(CC)CC(=O)n1c2c(c3ccccc31)CCCC2	-0.6	11.9*	x	-0.2	-4.6	-10.3
C[C@H](CO)N1C[C@H](C)[C@H](CN(C)C(=O)C2CCC2)Oc2cc(C#C[C@@H](C)O)ccc2S1(=O)=O	x	x	20.0	x	8.0	x
CC(C)NC(=O)Nc1cccc2c1O[C@@H](CN(C)C(=O)Nc1cccc3ccccc13)[C@@H](C)CN([C@@H](C)CO)C2=O	x	x	3.7	x	-4.0	x
CC1(C)Cc2nc(-c3ccccc3)nc(SCC(=O)N3CCOCC3)c2CO1	8.1	-3.7	3.7	-2.8	-4.9	-12.3
Cc1ccc(S(=O)(=O)Nc2ccc3c(c2)C(=O)N([C@@H](C)CO)C[C@@H](C)[C@H](CN(C)C(=O)NC(C)C)O3)cc1	x	x	7.9	x	2.0	x
Cc1cccn2c(=O)c3cc(C(=O)NCc4ccc(F)cc4)c(=N)n(CC4CCCO4)c3nc12 (stereo unspecified)	-10.1	3.2	-1.0	-1.7	-11.3	-31.6
C[C@H]1CN([C@@H](C)CO)S(=O)(=O)c2ccc(-c3cccc(C(=O)N(C)C)c3)cc2O[C@H]1CN(C)C	x	x	-0.3	x	-0.2	x
C[C@H](O)C#Cc1ccc([C@@H]2[C@@H](CO)N3CCCCN(CC4CCOCC4)C[C@H]23)cc1	x	x	x	x	-0.5	x
CCCNC(=O)C[C@@H]1CC[C@@H]2[C@@H](COc3ccc(NS(=O)(=O)CC)cc3C(=O)N2C)O1	x	x	-5.1	x	1.8	x
CC(C)C(=O)Nc1nnc(SCC(=O)NCc2ccco2)s1	3.8	5.2	x	1.1	x	-7.6
COc1ccc(OC)c(Nc2c3ccccc3nc3ccccc23)c1	0.1	11.2*	-3.5	-3.9	0.4	-3.3
CN(C#N)c1nc(Cl)nc(Nc2cccc(Cl)c2)n1	7.2	9.4*	x	-5.3	x	-5.2
O=C(/C=C/c1c(F)cccc1Cl)c1ccc(O)cc1	79.2*	-1.4	-1.1	-2.1	x	2.9
COc1cc2cc(C(=O)N(C)C3CCS(=O)(=O)C3)[nH]c2cc1OC (stereo unspecified)	3.4	8.1*	8.2	-4.9	5.9	-7.1
Cc1cc(NCCN2CCOCC2)n2nc(C)c(-c3ccccc3)c2n1	-1.6	-3.7	x	-3.2	-4.7	-9.5
SMILES	PDI turbidity	VIM-2 inhibitor	ERp5 inh	IMP-1 inh	PglD inh	PvdQ acylase
Cc1c(C#N)c(O)n(C)c(=O)c1N=Nc1ccc(S(N)(=O)=O)cc1	-2.8	10.0*	4.0	-5.2	x	11.2
CCOC(=O)CC(=O)CSc1nc(-c2cccnc2)ccc1C#N	-2.8	0.0	-1.7	5.3*	-3.2	1.8
Clc1ccc2scc(CN3CCCC3)c2c1	1.2	x	2.2	x	x	81.3*
COc1ccc(N2CCN(C(CNC(=O)C(=O)NCCCn3ccnc3)c3cccnc3)CC2)cc1 (stereo unspecified)	-0.9	-3.9	2.7	5.6*	x	-6.6
CC=Cc1ccc2n(c1=O)C[C@@H]1[C@@H](CO)[C@H](C(=O)N3CCc4ccccc4C3)N(C(=O)C3CC3)[C@H]21 (mixture of isomers)	x	x	-2.2	x	11.8	x
COc1ccc(NC(=O)N(C)C[C@H]2OCCCC[C@@H](C)Oc3ccc(NS(C)(=O)=O)cc3C(=O)N([C@H](C)CO)C[C@H]2C)cc1	x	x	2.7	x	-4.6	x
CC(C)N1C(=O)CC(Nc2cccc3cccc(N)c23)C1=O (stereo unspecified)	0.2	-2.3	1.4	12.4*	x	-12.5
CCCNC(=O)C[C@H]1CC[C@@H]2[C@@H](COc3ccc(NC(=O)Nc4ccccc4F)cc3C(=O)N2C)O1	x	x	-1.5	x	4.0	x
C=CCn1c2ccccc2c2nnc(SCCN3CCOCC3)nc21	5.7	11.7*	-3.1	-2.1	-2.7	-7.5
CCOC(=O)C1CCN(c2c(NCCCN3CCCCC3)c(=O)c2=O)CC1	2.4	-0.8	1.1	-1.1	-2.6	-7.7
CC=Cc1ccc2n(c1=O)C[C@H]1[C@H](CO)[C@@H](C(=O)NCc3ccccn3)N(CCC)[C@@H]21 (mixture of isomers)	x	x	-2.4	x	x	x
C[C@@H]1CCCCO[C@H](CN(C)S(=O)(=O)c2ccccc2)[C@H](C)CN([C@@H](C)CO)C(=O)c2cc(NC(=O)NC3CCCCC3)ccc2O1	x	x	-3.4	x	-2.5	x
CCNC(=O)COC(=O)c1ccc(-n2nc(C)cc2C)cc1	6.5	-2.1	4.0	-2.1	x	3.6
CCOC(=O)c1c(CN2CCN(CCO)CC2)n(-c2ccccc2)c2cc(Br)c(O)cc12	58.3*	3.5	-3.9	-3.4	x	-12.4
Cc1noc(C)c1S(=O)(=O)Nc1ccc2c(c1)CC(=O)N([C@H](C)CO)C[C@H](C)[C@H](CN(C)S(=O)(=O)c1c(C)noc1C)O2	x	x	5.9	x	-0.2	x
CCOC(=O)c1c(CN2CCN(C)CC2)n(-c2ccccc2)c2cc(Br)c(O)cc12	14.1	2.2	-2.1	-0.8	x	-12.5
O=C(C[C@@H]1CC[C@@H]2[C@H](COC[C@@H](O)CN2C(=O)c2cnccn2)O1)NCc1ccc(F)cc1	x	x	1.1	x	-2.5	x
CN(C)CCCNC(=O)C[C@@H]1CC[C@@H]2[C@H](COC[C@H](O)CN2S(=O)(=O)c2ccc(Cl)cc2)O1	x	x	2.5	x	-0.7	x
O=C(O)C(=O)Cc1c[nH]c2ccccc12	x	-1.4	2.8	4.5*	1.0	-6.8
CC(C)(C)N=Cc1c(O)ccc2oc3c(c12)CCCC3	-8.1	4.2	-0.9	19.4*	1.6	3.1
O=C(CN1CCN(c2ccc(Cl)cc2)CC1)NCc1ccccc1	7.1	-2.2	x	-1.2	5.7	-2.6
CC(C)NC(=O)Nc1cccc2c1O[C@H](CN(C)C(=O)Nc1cccc3ccccc13)[C@@H](C)CN([C@H](C)CO)C2=O	x	x	2.4	x	3.5	x

Screens deposited in PubChem BioAssay by several laboratories.
